Experimental data from ChEMBL document CHEMBL1149266, “2,3-diaminopyridine bradykinin B1 receptor antagonists” (J Med Chem, 2004).

Key:
[1] = Half life in Sprague-Dawley rat at 2 mg/kg, iv; format: ADME, organism-based; parameters: dose 2 mg/kg, route intravenous; settings: in vivo
[2] = Oral bioavailability in Sprague-Dawley rat at 10 mg/kg, po; format: ADME, organism-based; settings: in vivo
[3] = molecular target: T1, B1 bradykinin receptor (Homo sapiens, UniProt P46663); assay: Displacement of [3H]des-arg10, leu9-kallidin from human bradykinin B1 receptor expressed in CHO cells; format: cell-based
T1 sequence (P46663 whole entry): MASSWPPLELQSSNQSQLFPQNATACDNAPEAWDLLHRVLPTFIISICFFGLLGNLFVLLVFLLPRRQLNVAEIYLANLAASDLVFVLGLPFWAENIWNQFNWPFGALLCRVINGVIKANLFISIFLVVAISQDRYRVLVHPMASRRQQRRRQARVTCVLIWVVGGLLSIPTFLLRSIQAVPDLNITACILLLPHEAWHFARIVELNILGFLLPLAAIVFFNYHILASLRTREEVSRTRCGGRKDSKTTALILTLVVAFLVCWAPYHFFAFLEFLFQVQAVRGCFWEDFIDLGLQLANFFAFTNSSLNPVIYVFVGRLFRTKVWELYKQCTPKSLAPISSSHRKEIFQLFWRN
Outline: (§1)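 Radioligand binding using CHO cells that stably express the human B1 or B2 receptor, with the appropriate radioligand for each; Ki in nM.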

[4] = Clearance in Sprague-Dawley rat at 2 mg/kg, iv; format: ADME, organism-based; parameters: dose 2 mg/kg, route intravenous; settings: in vivo
[5] = Clearance in mongrel dog at 1 mg/kg, iv; format: ADME, organism-based, Canis lupus familiaris; parameters: dose 1 mg/kg, route intravenous; settings: in vivo
[6] = molecular target: T1, B1 bradykinin receptor; assay: Antagonist activity at bradykinin B1 receptor expressed in CHO cells assessed as inhibition of des-arg10-kallidin-induced increase in cytosolic calcium level by FLIPR assay; format: functional, cell-based
Outline: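 FLIPR functional assay using functionally active human B1 receptors; IC50 in nM.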

[7] = Half life in mongrel dog at 1 mg/kg, iv; format: ADME, organism-based, Canis lupus familiaris; parameters: dose 1 mg/kg, route intravenous; settings: in vivo
[8] = Oral bioavailability in mongrel dog at 3 mg/kg, po; format: ADME, organism-based, Canis lupus familiaris; settings: in vivo
[9] = molecular target: T2, B2 bradykinin receptor (Homo sapiens, UniProt P30411); assay: Displacement of [3H]bradykinin from human bradykinin B2 receptor expressed in CHO cells; format: cell-based; outline: as §1
T2 sequence (P30411 whole entry): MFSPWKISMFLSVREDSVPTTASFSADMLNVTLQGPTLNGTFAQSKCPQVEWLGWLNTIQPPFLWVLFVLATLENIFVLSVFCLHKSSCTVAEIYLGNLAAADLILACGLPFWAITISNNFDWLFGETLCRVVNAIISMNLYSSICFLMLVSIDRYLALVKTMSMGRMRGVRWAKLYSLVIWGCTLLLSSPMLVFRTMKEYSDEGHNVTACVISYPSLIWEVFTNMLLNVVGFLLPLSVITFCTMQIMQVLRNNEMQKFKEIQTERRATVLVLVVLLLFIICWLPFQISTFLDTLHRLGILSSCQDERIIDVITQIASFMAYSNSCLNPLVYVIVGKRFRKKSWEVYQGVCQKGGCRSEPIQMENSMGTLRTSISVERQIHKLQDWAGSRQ

[10] = molecular target: T3, B1 bradykinin receptor (Rattus norvegicus, UniProt P97583); assay: Displacement of [3H]des-arg10 kallidin from rat bradykinin B1 receptor expressed in CHO cells; format: cell-based
T3 sequence (P97583 whole entry): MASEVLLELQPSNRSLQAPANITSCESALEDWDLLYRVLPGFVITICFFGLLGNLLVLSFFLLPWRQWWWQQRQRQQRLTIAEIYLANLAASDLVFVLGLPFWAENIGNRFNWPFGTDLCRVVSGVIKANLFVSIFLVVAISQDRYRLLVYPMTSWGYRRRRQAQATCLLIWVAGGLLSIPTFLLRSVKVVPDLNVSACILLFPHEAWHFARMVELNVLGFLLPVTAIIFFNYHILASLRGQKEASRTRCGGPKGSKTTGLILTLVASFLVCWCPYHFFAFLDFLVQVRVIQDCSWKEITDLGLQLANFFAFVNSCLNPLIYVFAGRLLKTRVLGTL
Outline: (§2)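 Radioligand binding at rat or rabbit B1 receptor; Ki in nM. Values are the average of at least two experiments, with ±25% interassay variability.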

[11] = test system: Oryctolagus cuniculus; assay: Antinociceptive effect against CFA-induced hyperalgesia in iv dosed New Zealand rabbit model by spinal nociceptive reflex assay; format: functional; settings: read-out: ID50 (the source's name)
Outline: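 CFA was used to induce mechanical hyperalgesia in the rabbit hind paw. The read-out was inhibition of the spinal nociceptive reflex to a noxious pinch of the inflamed paw. Antagonist was dosed iv over a dose range, giving an ID50 (mg/kg). Three rabbits per experiment.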

[12] = molecular target: T4, B1 bradykinin receptor (Oryctolagus cuniculus) (UniProt P48748); assay: Inhibition of desArg9-bradykinin-induced decrease in mean arterial blood pressure in iv dosed New Zealand white rabbit; format: functional, organism-based
T4 sequence (whole entry): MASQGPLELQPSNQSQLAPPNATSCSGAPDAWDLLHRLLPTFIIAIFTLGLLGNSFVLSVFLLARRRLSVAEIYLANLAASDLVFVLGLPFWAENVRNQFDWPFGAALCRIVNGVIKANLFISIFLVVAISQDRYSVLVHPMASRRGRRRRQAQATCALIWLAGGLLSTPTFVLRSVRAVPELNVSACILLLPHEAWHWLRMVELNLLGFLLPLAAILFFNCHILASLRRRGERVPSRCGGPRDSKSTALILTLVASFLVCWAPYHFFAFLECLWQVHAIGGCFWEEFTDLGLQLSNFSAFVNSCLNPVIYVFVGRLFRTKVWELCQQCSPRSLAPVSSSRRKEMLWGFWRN
Outline: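 Rabbits received iv LPS to induce vascular B1 receptors. The depressor blood pressure response to DABK (1 μg/kg iv) was recorded. Rising iv doses of antagonist were given as pretreatment before repeated DABK doses, giving an AD50 (mg/kg). Three rabbits per experiment.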

[13] = molecular target: T5, B1 bradykinin receptor (Oryctolagus cuniculus, UniProt P48748); assay: Binding affinity to rabbit bradykinin B1 receptor; outline: as §2
T5 sequence (P48748 whole entry): T4 sequence (whole entry)

[14] = molecular target: T5, B1 bradykinin receptor; assay: Activity at rabbit bradykinin B1 receptor assessed by FLIPR assay; format: functional
Outline: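 FLIPR functional assay using functionally active rabbit B1 receptors; IC50 in nM. Values are the average of at least two experiments, with ±30% interassay variability.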

SMILES | half-life [1] | bioavailability [2] | Ki [3] | clearance [4] | clearance [5] | IC50 [6] | half-life [7] | bioavailability [8] | Ki [9] | Ki [10] | ED50 [11] | AD50 [12] | Ki [13] | IC50 [14]
C[C@@H](Nc1nccc(Cl)c1NC(=O)CC#N)c1ccc(-c2cccc(F)c2C(F)(F)F)cc1 | 1.8 h | 52% | 1.1 nM (antagonist) | 36 mL/min/kg |  |  |  |  |  |  |  |  |  | 
Cc1nc(-c2c(F)cccc2-c2ccc([C@@H](C)Nc3nccc(Cl)c3NC(=O)CC#N)cc2)no1 | 12.9 h | 50% | 0.7 nM (antagonist) | 4.9 mL/min/kg | 5.9 mL/min/kg | 0.78 nM (antagonist) | 2 h | 25% |  |  |  |  |  | 
COC(=O)c1ccc(C)cc1-c1ccc([C@@H](C)Nc2nccc(C)c2NC(=O)CC#N)cc1 | 0.6 h | 21% | 1.2 nM (antagonist) | 42 mL/min/kg |  | 1.4 nM (antagonist) |  |  | > 10000 nM |  |  |  |  | 
COC(=O)c1c(F)cccc1-c1ccc([C@@H](C)Nc2nccc(Cl)c2NC(=O)CC#N)cc1 | 2.1 h | 50% | 0.4 nM (antagonist) | 11 mL/min/kg | 9 mL/min/kg | 0.25 nM (antagonist) | 2.7 h | 34% |  | 35.3 nM (antagonist) | 2.1 mg/kg | 0.57 mg/kg | 0.69 nM (antagonist) | 2.4 nM (antagonist)
C[C@@H](Nc1nccc(Cl)c1NC(=O)CC#N)c1ccc(-c2cccc(F)c2C#N)cc1 | 0.9 h | 80% | 2 nM (antagonist) | 8.3 mL/min/kg |  |  |  |  |  |  |  |  |  | 
COC(=O)c1ccc(Cl)cc1-c1ccc([C@@H](C)Nc2nccc(Cl)c2NC(=O)CC#N)cc1 | 0.5 h | 6% | 0.8 nM (antagonist) | 25 mL/min/kg | 5.5 mL/min/kg | 1.5 nM (antagonist) | 0.9 h | 2% |  |  |  |  |  | 
Cc1noc(-c2c(F)cccc2-c2ccc([C@@H](C)Nc3nccc(Cl)c3NC(=O)CC#N)cc2)n1 | 8.8 h | 62% | 0.5 nM (antagonist) | 9.5 mL/min/kg | 7.3 mL/min/kg | 0.94 nM (antagonist) | 2.1 h | 14% |  | 81 nM (antagonist) |  |  | 2.7 nM (antagonist) | 12.3 nM (antagonist)
CCCCC(=O)Nc1cccnc1NCc1ccc(-c2ccccc2C(=O)OC)cc1 |  |  | 200 nM (antagonist) |  |  |  |  |  |  |  |  |  |  | 
C[C@@H](Nc1nccc(Cl)c1NC(=O)CC#N)c1ccc(-c2cccc(F)c2-c2nnn(C)n2)cc1 | 7.8 h | 73% | 0.5 nM (antagonist) | 9 mL/min/kg | 2.4 mL/min/kg | 1.17 nM (antagonist) | 3.8 h | 69% |  | 119 nM (antagonist) | 3.1 mg/kg | 0.28 mg/kg | 3 nM (antagonist) | 3.9 nM (antagonist)
C[C@@H](Nc1nccc(Cl)c1NC(=O)CC#N)c1ccc(-c2cccc(F)c2-c2nnnn2C)cc1 |  |  | 6 nM (antagonist) |  |  |  |  |  |  | 12 nM (antagonist) |  |  | 41.5 nM (antagonist) | 
COC(=O)c1c(Cl)cccc1-c1ccc([C@@H](C)Nc2nccc(Cl)c2NC(=O)CC#N)cc1 | 1.3 h | 43% | 0.7 nM (antagonist) | 24 mL/min/kg | 8.7 mL/min/kg | 0.85 nM (antagonist) | 6.3 h | 23% |  | 35.7 nM (antagonist) | 0.9 mg/kg | 0.8 mg/kg | 1.1 nM (antagonist) | 7.2 nM (antagonist)
